The target in data set [1] is Metabotropic glutamate receptor 1 (Homo sapiens, UniProt Q13255). Briefly: Inhibitory concentration against human metabotropic glutamate receptor. Put shortly:
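Human mGlu1a receptor stably expressed in L929sA cells grown in GlutaMAX1 medium with 10% heat-inactivated dialyzed fetal calf serum, streptomycin and penicillin. Antagonism of receptor activation was read as intracellular Ca2+ response on a fluorometric imaging plate reader. IC50 is the mean of two or three independent experiments.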

Data set [2] addresses Metabotropic glutamate receptor 1 (Rattus norvegicus, UniProt P23385). Briefly: Inhibitory concentration against rat metabotropic glutamate receptor 1. In short, it runs like this:
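Rat mGlu1a stably expressed in CHO-dhfr- cells grown in DMEM/GlutaMAX1 with 10% heat-inactivated dialyzed fetal calf serum, 0.4 mM L-proline and antibiotics. Inhibition of receptor activation was measured as intracellular Ca2+ rise on a fluorometric imaging plate reader. IC50 is the mean of two or three independent experiments.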

Data set [3] in a line: Half life in rat after the single intravenous administration at 2.5 mg/kg. It is filed as ADME, organism-based. More on the design: dose 2.5 mg/kg, route intravenous. The settings on record: in vivo. In short, it runs like this:
(§1)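 Rats received a single intravenous 2.5 mg/kg dose. Plasma kinetics were followed to derive elimination half-life and total plasma clearance.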

Data set [4] is described as follows: Total plasma clearance in rat after the single intravenous administration at 2.5 mg/kg. It is filed as ADME, organism-based. More on the design: dose 2.5 mg/kg, route intravenous. Put shortly:
as §1

These results are taken from ChEMBL document CHEMBL1144351, “Synthesis, structure-activity relationship, and receptor pharmacology of a new series of quinoline derivatives acting as selective, noncompetitive mGlu1 antagonists” (J Med Chem, 2005).

Sequence of Metabotropic glutamate receptor 1 (Homo sapiens, UniProt Q13255) (Q13255 whole entry): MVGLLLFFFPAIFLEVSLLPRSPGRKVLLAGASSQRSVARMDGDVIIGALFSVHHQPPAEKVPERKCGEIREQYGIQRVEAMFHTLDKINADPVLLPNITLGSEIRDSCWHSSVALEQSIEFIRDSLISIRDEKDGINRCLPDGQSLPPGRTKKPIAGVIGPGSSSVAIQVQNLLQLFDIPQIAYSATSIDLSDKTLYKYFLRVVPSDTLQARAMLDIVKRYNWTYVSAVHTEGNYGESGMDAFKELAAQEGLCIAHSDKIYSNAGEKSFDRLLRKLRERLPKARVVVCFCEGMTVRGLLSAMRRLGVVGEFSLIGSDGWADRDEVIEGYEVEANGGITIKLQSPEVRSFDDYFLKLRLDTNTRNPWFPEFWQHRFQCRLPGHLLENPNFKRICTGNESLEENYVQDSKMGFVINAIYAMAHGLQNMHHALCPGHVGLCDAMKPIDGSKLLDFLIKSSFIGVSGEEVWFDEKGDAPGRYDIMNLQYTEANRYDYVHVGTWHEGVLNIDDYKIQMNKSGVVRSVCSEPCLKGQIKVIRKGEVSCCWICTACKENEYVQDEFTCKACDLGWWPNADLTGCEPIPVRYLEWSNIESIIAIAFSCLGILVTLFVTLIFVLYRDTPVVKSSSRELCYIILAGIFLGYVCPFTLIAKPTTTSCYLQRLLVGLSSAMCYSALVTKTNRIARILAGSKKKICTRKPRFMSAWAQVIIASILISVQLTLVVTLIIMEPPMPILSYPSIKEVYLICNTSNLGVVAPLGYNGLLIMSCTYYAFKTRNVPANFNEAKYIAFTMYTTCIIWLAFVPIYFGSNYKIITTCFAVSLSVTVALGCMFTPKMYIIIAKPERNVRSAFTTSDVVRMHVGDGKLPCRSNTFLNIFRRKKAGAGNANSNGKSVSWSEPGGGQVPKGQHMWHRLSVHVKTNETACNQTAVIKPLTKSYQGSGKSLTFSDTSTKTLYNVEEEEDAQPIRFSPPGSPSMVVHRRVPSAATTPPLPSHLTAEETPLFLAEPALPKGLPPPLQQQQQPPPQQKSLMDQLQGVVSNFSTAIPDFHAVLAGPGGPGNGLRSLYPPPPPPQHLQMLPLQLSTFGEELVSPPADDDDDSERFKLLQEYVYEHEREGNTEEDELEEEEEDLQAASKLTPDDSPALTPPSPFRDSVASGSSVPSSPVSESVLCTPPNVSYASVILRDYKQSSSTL
Sequence of Metabotropic glutamate receptor 1 (Rattus norvegicus, UniProt P23385) (P23385 whole entry): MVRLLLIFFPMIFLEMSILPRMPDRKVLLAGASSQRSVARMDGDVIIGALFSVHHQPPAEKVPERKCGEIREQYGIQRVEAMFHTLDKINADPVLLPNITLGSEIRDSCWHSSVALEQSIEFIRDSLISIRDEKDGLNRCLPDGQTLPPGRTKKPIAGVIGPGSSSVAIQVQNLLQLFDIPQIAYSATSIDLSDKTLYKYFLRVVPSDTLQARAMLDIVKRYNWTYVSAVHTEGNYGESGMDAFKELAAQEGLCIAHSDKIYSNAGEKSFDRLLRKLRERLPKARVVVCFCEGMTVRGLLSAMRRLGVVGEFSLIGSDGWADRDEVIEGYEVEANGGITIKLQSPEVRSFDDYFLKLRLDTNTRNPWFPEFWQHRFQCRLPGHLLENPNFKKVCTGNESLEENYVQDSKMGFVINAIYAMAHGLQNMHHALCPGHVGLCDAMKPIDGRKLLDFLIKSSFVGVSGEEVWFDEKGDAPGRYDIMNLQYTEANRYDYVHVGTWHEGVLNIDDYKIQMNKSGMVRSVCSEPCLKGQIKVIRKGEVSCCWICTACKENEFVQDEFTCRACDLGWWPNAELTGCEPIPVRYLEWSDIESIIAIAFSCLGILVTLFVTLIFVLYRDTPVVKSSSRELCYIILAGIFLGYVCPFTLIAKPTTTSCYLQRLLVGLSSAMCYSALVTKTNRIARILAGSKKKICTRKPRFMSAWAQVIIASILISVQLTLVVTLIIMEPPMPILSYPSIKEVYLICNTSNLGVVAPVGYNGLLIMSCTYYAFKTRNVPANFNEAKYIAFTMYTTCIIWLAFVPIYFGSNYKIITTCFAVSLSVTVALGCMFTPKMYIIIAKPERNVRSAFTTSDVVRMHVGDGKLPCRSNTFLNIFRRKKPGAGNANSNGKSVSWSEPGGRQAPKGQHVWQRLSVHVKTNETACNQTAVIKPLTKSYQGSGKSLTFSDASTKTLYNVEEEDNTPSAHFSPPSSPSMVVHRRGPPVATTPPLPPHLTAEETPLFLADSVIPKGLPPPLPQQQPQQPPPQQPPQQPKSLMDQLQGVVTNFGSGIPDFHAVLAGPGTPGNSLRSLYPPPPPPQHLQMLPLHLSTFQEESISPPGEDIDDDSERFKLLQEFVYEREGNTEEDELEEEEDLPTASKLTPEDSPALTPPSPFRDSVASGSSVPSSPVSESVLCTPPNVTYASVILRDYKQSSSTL

The term IC50 denotes the midpoint of a concentration-inhibition curve. Take `CO[C@H]1CC[C@@H](C(=O)c2ccc3nc4c(cc3c2)CCCN4C)CC1`: in data set [1], half-maximal inhibition (IC50) was put at 29 nM.

With `CCc1cc2cc(C(=O)CCc3ccccc3)ccc2nc1C`, the IC50 is 230 nM in data set [2] and over 10000 nM in data set [1].

As for `CCc1cc2cc(C(=O)Cc3cccc(OC)c3)ccc2nc1C`, inhibition in data set [2] was half-maximal at 435 nM (IC50).

With `CO[C@H]1CC[C@@H](C(=O)c2ccc3nc4c(cc3c2)CCS4)CC1`, the concentration for half-maximal inhibition (IC50) in data set [2] and in data set [1] was 2 nM throughout.

In data set [2], `CCc1cc2cc(C(=O)Cc3ccc(N(C)C)cc3)ccc2nc1C` displayed an IC50 of 645 nM.

For `CCc1cc2cc(C(=O)[C@H]3CC[C@@H](OC)CC3)ccc2n2nnnc12`, the IC50 in data set [2] amounted to 45 nM; in data set [1], 450 nM.

In data set [2], `CCc1cc2cc(C(=O)C3CCC(OC)CC3)ccc2nc1-c1cccs1` (configuration not stated) came in with an IC50 of 3310 nM.

For the compound `CCCc1ccc2cc(C(=O)[C@H]3CC[C@@H](OC)CC3)ccc2n1`, 3 nM corresponded to half-maximal inhibition in data set [1] (IC50).

`CCc1cc2cc(C(=O)Cc3ccc(OC)c(OC)c3)ccc2nc1C`: the IC50 in data set [2] was over 10000 nM.

Regarding `CCc1cc2cc(C(=O)C3CCC(O)CC3)ccc2nc1C` (configuration not stated), half-maximal inhibition in data set [1] (IC50) was put at 80 nM.

Consider `CCc1cc2cc(C(=O)Cc3ccccc3)ccc2nc1C`, for which the IC50 is 10 nM in data set [2] and 51 nM in data set [1].

In data set [2], `O=C(Cc1ccccc1)c1ccc2cc3c(nc2c1)OCCC3` yielded a 50% inhibitory concentration (IC50) of 8300 nM.

With `CO[C@H]1CC[C@@H](C(=O)c2ccc3nc4c(cc3c2)CCC4)CC1`, in data set [1], the IC50 stood at 0.56 nM.

On to `CO[C@H]1CC[C@@H](C(=O)c2ccc3nc4c(cc3c2)CCCCC4)CC1`, for which the IC50 in data set [2] stood at 80 nM; in data set [1], 18 nM.

As for `O=C(Cc1ccsc1)c1ccc2nc3c(cc2c1)CCCO3`, the figures for the IC50 in data set [2] and in data set [1] were 7 nM and 74 nM, respectively.

With `CCc1cc2cc(C(=O)C34CC5CC(CC(C5)C3)C4)ccc2nc1C`, in data set [2], the IC50 was found to be 126 nM.

For `C[C@H]1CC[C@@H](C(=O)c2ccc3nc4c(cc3c2)CCCCC4)CC1`, the IC50 in data set [2] was determined as 125 nM; in data set [1], 16 nM.

Consider `CCc1cc2cc(C(=O)[C@H]3CC[C@@H](OC)CC3)ccc2nc1F`, for which, in data set [1], inhibition was half-maximal at 9 nM (IC50).

Turning to `O=C(CCc1ccccc1)c1ccc2nc3c(cc2c1)CCCO3`, the IC50 in data set [2] is 85 nM; in data set [1], 160 nM.

Take `O=C(Cc1ccccc1)c1ccc2nc3c(cc2c1)CCCO3`: the IC50 in data set [2] stood at 6 nM; in data set [1], 14 nM.

Take `CCc1cc2cc(C(=O)C3CCC(OC)CC3)ccc2nc1-c1nccs1` (configuration not stated): the IC50 in data set [2] was over 10000 nM.

In data set [1], `CCc1cc2cc(C(=O)C3CCC(OC)CC3)ccc2nc1CC` (stereo in doubt; cis) came in with an IC50 of 8 nM.

The term half-life denotes the time in which the quantity being followed falls by half. The clearance is a measure of how efficiently the substance is removed, as volume per time. Lower therefore signals inefficient removal. Compound `CO[C@H]1CC[C@@H](C(=O)c2ccc3nc4c(cc3c2)CCCO4)CC1` (stereo in doubt; form 1) had a half-life in data set [3] of 19.2 min. The compound also gave a clearance in data set [4] of 91.7 mL/min/kg. The IC50 is 3 nM in data set [2] and 0.55 nM in data set [1].

Regarding `CO[C@H]1CC[C@@H](C(=O)c2ccc3nc4c(cc3c2)CCCO4)CC1` (stereo in doubt; form 2), the IC50 worked out at 45 nM in data set [2] and 106 nM in data set [1].
